The nature of assay [1]: inhibitors of TNFa-induced NFkB p65 translocation, primary screen, imaging, HUVEC, MLSMR starter and 10KST1 sets (AID 438;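 active = inhibition above 20% together with a positive visual image hit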;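 also: compound added about 3h40 before a 20 min TNFalpha stimulation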;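 as to inhibition: signal is the nuclear over cytoplasmic p65 intensity ratio per well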). As to conditions: HUVEC TNFa-induced p65 nuclear translocation; cell count: measured here: nuclei count (cytotoxicity indicator), at 2.08 µM; inhibition: at 2 µM, stronger effect = higher value, 0% TNFa-plus-vehicle, 100% no-TNFa wells.
Assay [2] in a line: inhibitors of mutant huntingtin aggregation, primary screen, imaging, exon1htt(103Q)mCFP cells, high-content imaging (AID 483;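 active = visual image review flags a hit and inhibition of aggregation exceeds 20%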;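 also: compound exposure lasted 3 days before fixation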;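 as to nuclei count: percent of the per-plate median nuclei count of sample wells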). As to conditions: exon1htt(103Q)mCFP cell line, aggregate imaging, at 2 µM; inhibition of aggregation: stronger effect = higher value; nuclei count: measured here: cell count, toxicity.
Assay [3] in a line: inhibitors of E-selectin induction by TNFa, primary screen, imaging, HUVEC, immunofluorescence, MLSMR starter and 10KST1 sets (AID 487;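 active = visually confirmed hit in the image check and inhibition above 20%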;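 as to inhibition: signal is fraction of cell area covered by stained E-selectin grains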;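 as to nuclei count: 100% = median nuclei count of all wells on the same plate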). The settings on record: HUVEC TNFalpha-induced E-selectin immunofluorescence imaging, at 2 µM; inhibition: stronger effect = higher value; nuclei count: measured here: cell number, toxicity.
The target in assay [4] is Voltage-gated potassium channel subunit beta-2 (Rattus norvegicus) (UniProt P62483). As to the kind of experiment: KvBeta enzyme negative modulators, primary screen, biochemical, NADPH fluorescence (AID 622).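 Also: slope of raw intensity against log time taken from 70 to 1610 s.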 The settings on record: recombinant KvBeta, 4-cyanobenzaldehyde reduction, at 10 µM, stronger effect = higher value.
Assay [5] shares this target. Nature of the assay: KvBeta positive modulators, primary screen, biochemical, NADPH fluorescence (AID 623;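 active = NADPH fluorescence slope more negative than the mean of all samples by about 3 SD, 99.7% confidence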;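 also: fluorescence intensity change per second fitted from 20 to 320 s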). As to conditions: Recombinant KvBeta, NADPH fluorescence decrease slope, 10 min; at 10 µM; stronger effect = lower value.
Assay [6] addresses Alpha-2C adrenergic receptor (Homo sapiens) (UniProt P18825). Nature of the assay: modulators of alpha2C/GIRK thallium flux, primary screen, cell-based, HEK293 alpha2C/GIRK1/2 (AID 624;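 active = fluorescence slope after compound addition differing from the mean of all screened samples at 99.7% confidence, in either direction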;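 also: slope of fluorescence ratio to pre-addition baseline per second over 15 to 24 s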). As to conditions: thallium flux BTC fluorescence, at 10 µM, actives lie on both sides.
Assay [7] is described as follows: inhibitors of larval lipid processing in zebrafish, primary screen, whole organism, PED6 fluorescence, gall bladder and intestine (AID 686;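 active = a full or partial loss of lipid-probe fluorescence in the fish gall bladder, intestine or both, judged by eye; inactive = no fluorescence loss, or compound toxic to the fish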;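 also: larvae 5 to 7 days old with five fish per well; signal comes from phospholipase A2 cleavage of quenched PED6 carried via bile; overnight exposure to compound and PED6 before scoring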). The settings on record: Zebrafish larvae PED6 lipid processing, fluorescence scoring; screened at 20 µM (by protocol). An outline of the steps:
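Test system – live zebrafish larvae aged 5-7 days, whole organism · Buffer or medium – E3 fish medium · Reagent – quenched phospholipase substrate PED6, 100 nM final, ingested by larvae · Doses – 20 µM single dose · Incubation – overnight compound and PED6 incubation · Technique – visual fluorescence microscopy scoring of gall bladder, gut · Read-out basis – visual per-well fluorescence inhibition score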

Assay [8] can be described thus: inhibitors of Sendai virus-induced IRF3 signaling, primary screen, TLR/RLR signaling modifier project, cell-based, Sendai virus stimulus, luciferase, 10K MLSCN set (AID 602276;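 active = inhibition at or above 50% at 10 µM; inactive = inhibition below 50%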;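 also: firefly luciferase from ISG56 promoter only with Renilla not read in this screen; 0% = Sendai virus plus DMSO and 100% = medium plus DMSO without virus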). The settings on record: HEK293 RL24 IRF3 luciferase reporter, at 10 µM, stronger effect = higher value.
Assay [9] can be described thus: inhibitors of poly I:C-induced TLR3 signaling, primary screen, cell-based, poly I:C stimulus, luciferase, 10K MLSCN set (AID 602277;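 active = inhibition of the reporter signal at or above 50%; inactive = inhibition below 50%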). As to conditions: HEK293-TLR3 RL24 IRF3 luciferase reporter, at 10 µM, stronger effect = higher value.

Activity calls are given as the source filed them.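 The calls were made as follows, unless noted: active = fluorescence slope higher than the sample average by over 3 SD (cut at about -0.22 in these data, passing the limit was not always enough); inactive = the rest.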

Voltage-gated potassium channel subunit beta-2 (Rattus norvegicus), sequence (P62483 whole entry, looked up): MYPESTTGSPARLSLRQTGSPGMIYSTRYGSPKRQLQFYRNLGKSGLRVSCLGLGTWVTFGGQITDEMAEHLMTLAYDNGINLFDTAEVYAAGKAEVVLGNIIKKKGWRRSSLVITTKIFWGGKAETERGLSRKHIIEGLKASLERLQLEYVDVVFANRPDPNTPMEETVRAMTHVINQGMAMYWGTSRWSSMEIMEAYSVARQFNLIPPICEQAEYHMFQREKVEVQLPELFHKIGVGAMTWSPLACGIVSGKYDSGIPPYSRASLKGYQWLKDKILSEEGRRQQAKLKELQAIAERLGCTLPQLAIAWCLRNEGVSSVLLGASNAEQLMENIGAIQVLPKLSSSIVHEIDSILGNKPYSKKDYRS
Alpha-2C adrenergic receptor (Homo sapiens), sequence (P18825 whole entry, looked up): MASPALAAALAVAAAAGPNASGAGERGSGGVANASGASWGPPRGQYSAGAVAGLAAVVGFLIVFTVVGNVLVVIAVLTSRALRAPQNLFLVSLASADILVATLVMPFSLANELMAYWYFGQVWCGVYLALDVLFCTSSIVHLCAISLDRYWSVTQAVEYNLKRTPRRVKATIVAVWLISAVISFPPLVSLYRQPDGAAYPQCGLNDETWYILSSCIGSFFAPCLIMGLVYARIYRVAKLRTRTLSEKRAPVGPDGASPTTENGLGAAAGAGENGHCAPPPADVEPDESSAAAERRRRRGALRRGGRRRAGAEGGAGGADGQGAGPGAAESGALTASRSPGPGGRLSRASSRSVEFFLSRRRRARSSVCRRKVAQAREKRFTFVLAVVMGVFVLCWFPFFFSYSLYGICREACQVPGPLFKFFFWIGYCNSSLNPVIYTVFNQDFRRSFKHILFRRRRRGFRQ

In the case of `C=C(C)Cn1c(CCCNC(=O)C(C)(C)C)nc2ccccc21`, in [1], the cell count worked out at 770. Also, the inhibition is -19.6% (inactive) in assay [1], 14% (inactive) in assay [3], 6.04% (inactive) in assay [8] and 98.2% (active) in assay [9]. Besides, the inhibition of aggregation in assay [2] was -0.5% (inactive). In addition, the results for the nuclei count in assay [2] and in [3] were 106% and 110%, respectively. In addition, in assay [4], the fluorescence slope is -0.397 (inactive). Also, the NADPH fluorescence slope in assay [5] was -3.4e-05 (inactive). Further, the slope in assay [6] was 0.00533 (inactive). In [7], the outcome was inactive.
`CS(=O)(=O)N(CC(=O)N1CCCCCC1)c1ccc(Br)cc1`: in [1], the cell count turned out to be 485. For the same compound, the inhibition was -38.8% (inactive) in assay [1], 13.3% (inactive) in assay [3], 15.8% (inactive) in assay [8] and 16% (inactive) in [9]. Moreover, the inhibition of aggregation in assay [2] was 20.1% (inactive). The nuclei count was found to be 81.6% in assay [2] and 95.6% in [3]. Further, the fluorescence slope in [4] was -0.353 (inactive). In addition, the NADPH fluorescence slope in assay [5] was -5.4e-05 (inactive). Also, in [6], the slope is 0.00619 (inactive). In assay [7], the result was inactive.
As for `COc1ccc(CSCCN)cc1Cl`, the cell count in [1] came out at 431. Moreover, the inhibition in [1] is -3.8% (inactive); in assay [3], 27.2% (inactive); in [8] it was -7.54% (inactive); in assay [9] it was -8.95% (inactive). Moreover, the inhibition of aggregation in [2] was -22.4% (inactive). Further, the values for the nuclei count in assay [2] and in [3] were 104% and 107%, respectively. The fluorescence slope in [4] is -0.4 (inactive). Besides, in assay [5], the NADPH fluorescence slope is -9.7e-05 (inactive). Besides, the slope in [6] was 0.00556 (inactive). For the same compound, the compound was called inactive in assay [7].
In the case of `C=CCOc1ccc(CN(C)CC(=O)N(CC(C)C)c2c(N)n(CC(C)C)c(=O)[nH]c2=O)cc1`, the cell count in [1] was 492. Moreover, the inhibition in assay [1] was 8.3% (inactive); in assay [3], -77.8% (inactive); in assay [8] it was 21.6% (inactive); in assay [9] it was 19.4% (inactive). Also, the inhibition of aggregation in [2] is -8.7% (inactive). The results for the nuclei count in assay [2] and in [3] were 101% and 123%, respectively. In addition, the fluorescence slope in [4] is -0.452 (inactive). Moreover, the NADPH fluorescence slope in assay [5] was -4.3e-05 (inactive). The slope in [6] was 0.00414 (inactive). Also, the call in [7] was inactive.
Regarding `COC(=O)C1C2C=CC3(CN(CC4CCCO4)C(=O)C13)O2` (stereo unspecified), the cell count in assay [1] is 504. Also, the inhibition is 4% (inactive) in assay [1], 9.9% (inactive) in [3], 5.61% (inactive) in assay [8] and 11.6% (inactive) in assay [9]. Also, in [2], the inhibition of aggregation was -7.3% (inactive). Also, the nuclei count in assay [2] turned out to be 111%; in [3] it was 98.5%. Besides, in assay [4], the fluorescence slope was -0.457 (inactive). Besides, in assay [5], the NADPH fluorescence slope is -1.5e-05 (inactive). Moreover, the slope in assay [6] is 0.00504 (inactive). For the same compound, the outcome in assay [7] was inactive.
As to `CCOc1ccccc1C(=O)Nn1c(C2CCC2)nc2ccccc2c1=O`, in assay [1], the cell count worked out at 292. Also, the inhibition is -14% (inactive) in [1], -38.2% (inactive) in assay [3], 20.9% (inactive) in assay [8] and 37.7% (inactive) in assay [9]. In assay [2], the inhibition of aggregation is -21.7% (inactive). The results for the nuclei count in [2] and in assay [3] were 7.3% and 98.8%, respectively. Also, in [4], the fluorescence slope was -0.467 (inactive). For the same compound, the NADPH fluorescence slope in assay [5] was -5.5e-05 (inactive). The slope in assay [6] was 0.00459 (inactive). In addition, the compound was classed as inactive in assay [7].
As for `Cn1c(-c2ccccc2)cnc1SCc1nc2ccccc2c(=O)[nH]1`, the cell count in assay [1] worked out at 428. Besides, the inhibition is 0.8% (inactive) in [1], -80.8% (inactive) in assay [3], 11.1% (inactive) in assay [8] and -54% (inactive) in assay [9]. In addition, in [2], the inhibition of aggregation was -3.4% (inactive). In addition, the values for the nuclei count in [2] and in assay [3] were 119% and 109%, respectively. Further, in [4], the fluorescence slope is -0.379 (inactive). The NADPH fluorescence slope in assay [5] was -6.5e-05 (inactive). Moreover, in assay [6], the slope was 0.00544 (inactive). For the same compound, the call in assay [7] was inactive.
Turning to `CC12CN3CCN(CC(C3)C1(O)CN1CCCCC1)C2` (stereo unspecified), the cell count in assay [1] was found to be 305. Further, the inhibition in assay [1] was 1.7% (inactive); in assay [3], -66.3% (inactive); in [8], 10.7% (inactive); in assay [9], 35.8% (inactive). Also, in assay [2], the inhibition of aggregation is -16.8% (inactive). In addition, the figures for the nuclei count in [2] and in assay [3] were 111% and 121%, respectively. Also, the fluorescence slope in assay [4] is -0.347 (inactive). Besides, the NADPH fluorescence slope in assay [5] is -5.6e-05 (inactive). Also, the slope in [6] was 0.00521 (inactive). Moreover, the call in [7] was inactive.
Consider `CCOC(=O)N1CCN(C(=O)c2cnn(-c3ccccc3)c2NC(=O)c2ccccc2F)CC1`, for which the cell count in assay [1] amounted to 397. Further, the inhibition in assay [1] is 12.1% (inactive); in [3] it was -69.8% (inactive); in assay [8], 16% (inactive); in [9] it was 17.2% (inactive). Further, in [2], the inhibition of aggregation was 1.7% (inactive). In addition, the nuclei count in assay [2] worked out at 117%; in assay [3], 106%. Moreover, the fluorescence slope in [4] was -0.34 (inactive). Also, the NADPH fluorescence slope in assay [5] is -3.7e-05 (inactive). Besides, in assay [6], the slope is 0.00614 (inactive). In addition, the result in assay [7] was inactive.
Regarding `O=C(O)C(c1ccccc1)N1CCCC1` (stereo unspecified), in assay [1], the cell count came out at 643. The inhibition in assay [1] was 3.4% (inactive); in assay [3], -110% (inactive); in assay [8], 13% (inactive); in [9], 8.7% (inactive). Further, the inhibition of aggregation in assay [2] was -1.7% (inactive). Besides, the nuclei count in assay [2] came to 108%; in assay [3], 104%. Further, the fluorescence slope in [4] was -0.291 (inactive). Further, in assay [5], the NADPH fluorescence slope is -6.9e-06 (inactive). In addition, the slope in assay [6] is 0.00482 (inactive). Moreover, in assay [7], the compound was called inactive.
Consider `CC1Oc2ccccc2N(CC(=O)NCc2cccs2)C1=O` (stereo unspecified), for which the cell count in assay [1] turned out to be 787. Besides, the inhibition in assay [1] was 1.6% (inactive); in [3], -146% (inactive); in [8], -0.51% (inactive); in [9], -12.6% (inactive). For the same compound, the inhibition of aggregation in assay [2] was 2.2% (inactive). Moreover, the results for the nuclei count in assay [2] and in assay [3] were 91.4% and 120%, respectively. For the same compound, the fluorescence slope in assay [4] was -0.448 (inactive). Further, the NADPH fluorescence slope in assay [5] is -6e-05 (inactive). In assay [6], the slope was 0.00433 (inactive). Also, the outcome in assay [7] was “active; weak signal in gallbladder only”.
With `CN(C)c1ccc(C2C3=C(CCCC3=O)OC3=C2C(=O)CCC3)cc1`, the cell count in assay [1] came to 571. The inhibition was -6.3% (inactive) in assay [1], -20.9% (inactive) in assay [3], 14.3% (inactive) in assay [8] and 17% (inactive) in [9]. Moreover, the inhibition of aggregation in assay [2] is 8.9% (inactive). In addition, the results for the nuclei count in assay [2] and in [3] were 112% and 110%, respectively. In addition, the fluorescence slope in [4] is -0.37 (inactive). For the same compound, in assay [5], the NADPH fluorescence slope was -5.2e-05 (inactive). Moreover, the slope in [6] was 0.00729 (inactive). In assay [7], the compound was called inactive.
`CCN(C(=O)c1ccnc(C(C)(C)C)c1)c1ccccc1`: the cell count in [1] was 334. Moreover, the inhibition is 4.4% (inactive) in assay [1], -63.1% (inactive) in assay [3], 13.6% (inactive) in assay [8] and 11.3% (inactive) in assay [9]. The inhibition of aggregation in assay [2] was -6.8% (inactive). Besides, the nuclei count in [2] worked out at 99.8%; in [3] it was 128%. Also, the fluorescence slope in assay [4] is -0.385 (inactive). Moreover, in assay [5], the NADPH fluorescence slope is -1.8e-05 (inactive). Also, the slope in assay [6] was 0.0045 (inactive). Besides, the result in assay [7] was inactive.
